According to ChEMBL document CHEMBL1141286, “Benzochromenones from the marine crinoid Comantheria rotula inhibit hypoxia-inducible factor-1 (HIF-1) in cell-based reporter assays and differentially suppress the growth of certain tumor cell lines” (J Nat Prod, 2007):
Active and inactive are the calls of the source. The calls are words filed in the database; no cut-off is given here.

Assays:
NCI-H322M = experiment: Growth inhibition of human NCI-H322M cells; format: functional
OVCAR-5 = experiment: Growth inhibition of human OVACAR5 cells; format: functional
MDA-MB-435 = experiment: Growth inhibition of human MDA-MB-435 cells; format: functional
SNB-19 = experiment: Growth inhibition of human SNB19 cells; format: functional
U-251 = experiment: Growth inhibition of human U251 cells; format: functional
SF-268 = experiment: Growth inhibition of human SF268 cells; format: functional
CCRF-CEM = experiment: Growth inhibition of human CCRF-CEM cells; format: functional
BT-549 = experiment: Growth inhibition of human BT549 cells; format: functional
NCI-H23 = experiment: Growth inhibition of human NCI-H23 cells; format: functional
SK-MEL-28 = experiment: Growth inhibition of human SK-MEL28 cells; format: functional
NCI-H522 = experiment: Growth inhibition of human NCI-H522 cells; format: functional
PC-3 = experiment: Growth inhibition of human PC3 cells; format: functional
SW-620 = experiment: Growth inhibition of human SW620 cells; format: functional
SN12C = experiment: Growth inhibition of human SN12C cells; format: functional
DU-145 = experiment: Growth inhibition of human DU145 cells; format: functional
[1] = Growth inhibition of human OVACAR3 cells; format: functional
HCT-15 = experiment: Growth inhibition of human HCT15 cells; format: functional
SF-295 = experiment: Growth inhibition of human SF295 cells; format: functional
LOX IMVI = experiment: Growth inhibition of human LOXIMVI cells; format: functional
MDA-MB-231 = experiment: Growth inhibition of human MDA-MB-231 cells; format: functional
HCT-116 = experiment: Growth inhibition of human HCT116 cells; format: functional
MCF7 = experiment: Growth inhibition of human MCF7 cells; format: functional
K562 = experiment: Growth inhibition of human K562 cells; format: functional
Hs-578T = experiment: Growth inhibition of human HS578T cells; format: functional
[2] = Inhibition of 1,10-phenanthroline-induced HIF1 activation in T47D cells by TK-luciferase assay; format: cell-based; conditions: Homo sapiens
In short: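 HIF-1 reporter (pHRE-TK-Luc) assays in transfected PC-3 or T47D cells; HIF-1 induced by hypoxia or by the hypoxia mimetic 1,10-phenanthroline (10 μM); compounds at half-log concentrations; luciferase activity measured; IC50 from experiments in triplicate.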

NCI/ADR-RES = experiment: Growth inhibition of human NCI/ADR-RES cells; format: functional
SK-OV-3 = experiment: Growth inhibition of human SK-OV3 cells; format: functional
786-0 = experiment: Growth inhibition of human 786-0 cells; format: functional
UO-31 = experiment: Growth inhibition of human UO31 cells; format: functional
UACC-62 = experiment: Growth inhibition of human UACC62 cells; format: functional
A549 = experiment: Growth inhibition of human A549 cells; format: functional
HOP-62 = experiment: Growth inhibition of human HOP62 cells; format: functional
COLO 205 = experiment: Growth inhibition of human COLO205 cells; format: functional
KM12 = experiment: Growth inhibition of human KM12 cells; format: functional
T47D [3] = experiment: Inhibition of 1,10-phenanthroline-induced VEGF protein secretion in human T47D cells at 10 uM after 16 hrs by ELISA; format: functional, cell-based
In short: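 T47D cells stimulated with 1,10-phenanthroline, compound at 10 μM; secreted VEGF in conditioned media by ELISA, normalized to cell-lysate protein.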

SR = experiment: Growth inhibition of human SR cells; format: functional
CAKI-1 = experiment: Growth inhibition of human CAKI1 cells; format: functional
ACHN = experiment: Growth inhibition of human ACHN cells; format: functional
HOP-92 = experiment: Growth inhibition of human HOP92 cells; format: functional
SNB-75 = experiment: Growth inhibition of human SNB75 cells; format: functional
T47D [4] = experiment: Growth inhibition of human T47D cells; format: functional
[5] = read-out: Log LC50 (the source's name) (converted)

CCCc1cc(=O)c2c(OC)c3c(OC)cc(O)c(Oc4c(O)cc(OC)c5c(OC)c6c(=O)cc(CCC)oc6cc45)c3cc2o1
GI50 (NCI-H322M): 13.5 µM | CC50 (NCI-H322M; [5]): 55 µM | TGI (NCI-H322M; read-out: Log TGI (converted)): 27.5 µM | GI50 (OVCAR-5): 7.08 µM | LC50 (OVCAR-5): 100 µM | TGI (OVCAR-5; read-out: Log TGI (converted)): 30.9 µM | GI50 (MDA-MB-435): 2.24 µM | LC50 (MDA-MB-435): 15.8 µM | TGI (MDA-MB-435; read-out: Log TGI (converted)): 5.13 µM | GI50 (SNB-19): 15.8 µM | LC50 (SNB-19): 55 µM | TGI (SNB-19; read-out: Log TGI (converted)): 29.5 µM | GI50 (U-251): 4.68 µM | LC50 (U-251): 41.7 µM | TGI (U-251; read-out: Log TGI (converted)): 15.8 µM | GI50 (SF-268): 12.6 µM | LC50 (SF-268): 66.1 µM | TGI (SF-268; read-out: Log TGI (converted)): 28.8 µM | GI50 (CCRF-CEM): 2.34 µM | LC50 (CCRF-CEM): > 100 µM | TGI (CCRF-CEM; read-out: Log TGI (converted)): 14.1 µM | GI50 (BT-549): 3.09 µM | LC50 (BT-549): 34.7 µM | TGI (BT-549; read-out: Log TGI (converted)): 11.2 µM | GI50 (NCI-H23): 2.45 µM | CC50 (NCI-H23; [5]): 33.9 µM | TGI (NCI-H23; read-out: Log TGI (converted)): 6.92 µM | GI50 (SK-MEL-28): 11.5 µM | CC50 (SK-MEL-28; [5]): 53.7 µM | TGI (SK-MEL-28; read-out: Log TGI (converted)): 24.5 µM | GI50 (NCI-H522): 6.61 µM | CC50 (NCI-H522; [5]): 60.3 µM | TGI (NCI-H522; read-out: Log TGI (converted)): 21.9 µM | GI50 (PC-3): 6.31 µM | LC50 (PC-3): 46.8 µM | TGI (PC-3; read-out: Log TGI (converted)): 20 µM | GI50 (SW-620): 11.5 µM | CC50 (SW-620; [5]): 61.7 µM | TGI (SW-620; read-out: Log TGI (converted)): 26.3 µM | GI50 (SN12C): 2.09 µM | LC50 (SN12C): 14.1 µM | TGI (SN12C; read-out: Log TGI (converted)): 4.79 µM | GI50 (DU-145): 6.03 µM | CC50 (DU-145; [5]): 43.7 µM | TGI (DU-145; read-out: Log TGI (converted)): 18.6 µM | GI50 [1]: 2.19 µM | CC50 [1, 5]: 57.5 µM | TGI ([1]; read-out: Log TGI (converted)): 8.71 µM | GI50 (HCT-15): 7.41 µM | CC50 (HCT-15; [5]): 47.9 µM | TGI (HCT-15; read-out: Log TGI (converted)): 20.4 µM | GI50 (SF-295): 5.13 µM | LC50 (SF-295): 50.1 µM | TGI (SF-295; read-out: Log TGI (converted)): 18.6 µM | GI50 (LOX IMVI): 3.47 µM | LC50 (LOX IMVI): 41.7 µM | TGI (LOX IMVI; read-out: Log TGI (converted)): 11.5 µM | GI50 (MDA-MB-231): 6.31 µM | LC50 (MDA-MB-231): 53.7 µM | TGI (MDA-MB-231; read-out: Log TGI (converted)): 21.4 µM | GI50 (HCT-116): 3.39 µM | CC50 (HCT-116; [5]): 34.7 µM | TGI (HCT-116; read-out: Log TGI (converted)): 11.5 µM | GI50 (MCF7): 3.31 µM | LC50 (MCF7): 100 µM | TGI (MCF7; read-out: Log TGI (converted)): 10 µM | GI50 (K562): 4.79 µM | CC50 (K562; [5]): 58.9 µM | TGI (K562; read-out: Log TGI (converted)): 14.8 µM | GI50 (Hs-578T): 5.89 µM | LC50 (Hs-578T): 100 µM | TGI (Hs-578T; read-out: Log TGI (converted)): 69.2 µM | IC50 [2]: 0.8 µM | GI50 (NCI/ADR-RES): 6.76 µM | LC50 (concentration killing 50% of cells) (NCI/ADR-RES): 100 µM | TGI (NCI/ADR-RES; read-out: Log TGI (converted)): 67.6 µM | GI50 (SK-OV-3): 15.1 µM | LC50 (SK-OV-3): 53.7 µM | TGI (SK-OV-3; read-out: Log TGI (converted)): 28.2 µM | GI50 (786-0): 9.33 µM | LC50 (786-0): 49 µM | TGI (786-0; read-out: Log TGI (converted)): 21.9 µM | GI50 (UO-31): 6.61 µM | LC50 (UO-31): 45.7 µM | TGI (UO-31; read-out: Log TGI (converted)): 19.5 µM | GI50 (UACC-62): 4.9 µM | LC50 (lethal concentration, 50% cell kill) (UACC-62): 41.7 µM | TGI (UACC-62; read-out: Log TGI (converted)): 17 µM | GI50 (A549): 11.2 µM | CC50 (A549; [5]): 72.4 µM | TGI (A549; read-out: Log TGI (converted)): 28.8 µM | GI50 (HOP-62): 2.57 µM | CC50 (HOP-62; [5]): 28.2 µM | TGI (HOP-62; read-out: Log TGI (converted)): 8.13 µM | GI50 (COLO 205): 10 µM | CC50 (COLO 205; [5]): 57.5 µM | TGI (COLO 205; read-out: Log TGI (converted)): 24 µM | GI50 (KM12): 13.8 µM | CC50 (KM12; [5]): 69.2 µM | TGI (KM12; read-out: Log TGI (converted)): 30.9 µM | Activity (T47D [3]): inactive | GI50 (SR): 2.88 µM | CC50 (SR; [5]): 77.6 µM | TGI (SR; read-out: Log TGI (converted)): 7.08 µM | GI50 (CAKI-1): 11 µM | LC50 (CAKI-1): 47.9 µM | TGI (CAKI-1; read-out: Log TGI (converted)): 22.9 µM | GI50 (ACHN): 7.08 µM | CC50 (ACHN; [5]): 45.7 µM | TGI (ACHN; read-out: Log TGI (converted)): 20 µM | GI50 (HOP-92): 2.14 µM | CC50 (HOP-92; [5]): 50.1 µM | TGI (HOP-92; read-out: Log TGI (converted)): 13.8 µM | GI50 (SNB-75): 2.95 µM | LC50 (SNB-75): 30.2 µM | TGI (SNB-75; read-out: Log TGI (converted)): 8.71 µM | GI50 (T47D [4]): 3.63 µM | LC50 (T47D [4]): 91.2 µM | TGI (T47D [4]; read-out: Log TGI (converted)): 12.9 µM
